The labels stand for the following.
B1: tRNA (parent)
chain: GUUCCGUUGGCGUAAUGGUAACGCGUCUCCCUCCUAAGGAGAAGACUGCGGGUUCGAGUCCCGUACGGAACG

Variants at the floor of the assay were thinned out.

This data set covers variants of B1. Briefly: yeast fitness relative to wild type (ratio to wild type); higher = fitter; tRNA-Arg(CCU), competitive growth, 37 C, YPD. The method in brief:
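Changes in genotype frequencies gave Darwinian fitness relative to wild type. Frequencies were read by 100-nucleotide paired-end sequencing of gene amplicons before and after pooled Saccharomyces cerevisiae strains, carrying tRNA-Arg(CCU) gene variants at the native locus, were competed in YPD at 37°C for 24 hours in six replicates. A genotype was kept only with ≥ 100 starting reads, and estimates < 0.5 were set to 0.5.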
As to A40U A45C, the yeast fitness was found to be 0.871. Turning to C5U G38C A65U, the yeast fitness is no more than 0.5. For the variant G25A A65G, the yeast fitness was 0.956. Regarding C4U U35A A43U C62U G67C G68A, the yeast fitness was no more than 0.5.

For the variant A36U A37U, the yeast fitness worked out at 0.587.

As for U8G C11G U32A, the yeast fitness was 0.642. As to G10A C61A A69C A70C, the yeast fitness was no more than 0.5. Consider G38C A65U, for which the yeast fitness stood at 0.723. With C4G G18C G58C C61U G68A, the yeast fitness was found to be 0.615. For the variant A20C C24G A42G, the yeast fitness was determined as 0.585. U3A C24G C33G C55U: the yeast fitness was no more than 0.5. As for U7A C34A G56C A65G, the yeast fitness is no more than 0.5.

A42G A69C: the yeast fitness amounted to 0.95. As for A14G A42U, the figure is 0.873; as for A21U C22G A69U, 0.613. For C5G C30G C66A, the yeast fitness is no more than 0.5. Take C5G C66G: the yeast fitness turned out to be 0.781. Under C27G U53C G56A C66U stands no more than 0.5; under C4G U28A G39A A65U G68A, no more than 0.5; under G68A A70G, 0.885. As for C31G U54C C55G U64C, the yeast fitness is no more than 0.5. Consider A14G C24U C30U C60A, for which the yeast fitness was no more than 0.5.

On to C11A A57G A69U, for which the yeast fitness is no more than 0.5.

Consider A15C G25C C29U U35C A43U A57C G58A, for which the yeast fitness is no more than 0.5. As for C4G C5A C27A C34A A42U, the figure is no more than 0.5; as for C4A G10A A14G C31A, no more than 0.5; as for U2A C24U C29U C33U C34G A42U G58A, 0.56. With U35C C66G, the yeast fitness was found to be 0.657. With U35G G51A A65C, the yeast fitness stood at 0.622. Consider G38A U54A A57C, for which the yeast fitness was 0.551. Turning to C11U C22U A70G, the yeast fitness worked out at 0.644.

Take C27U C33U G38C C62U: the yeast fitness was no more than 0.5. In the case of U2C C4U A37C G48A C60G A65U, the yeast fitness was no more than 0.5. As to C4A C31G, the yeast fitness came to 0.758.

For C4A C27U A40U G52C C60G, the yeast fitness is no more than 0.5. Take A20G A37U C62A: the yeast fitness was no more than 0.5.

For the variant C5A C34U G41C A69G, the yeast fitness was no more than 0.5. A20G C24U G52A A57G C66U: the yeast fitness is no more than 0.5.

For the variant U2A A14C C30U C34G G63A, the yeast fitness stood at 0.574. In the case of G25A A65U G68C, the yeast fitness stood at 0.657. A15G C49G C62G: the yeast fitness is no more than 0.5. On to U3C C49G, for which the yeast fitness came out at 0.943.

With G25C C27G U47C, the yeast fitness is no more than 0.5. For the variant U8A G23A, the yeast fitness was determined as 0.597. Under G12A G51A C61A stands no more than 0.5. In the case of U3A G63C, the yeast fitness was found to be 0.743. As for C4G U28C C66U, the yeast fitness came out at 0.524. As to C30U G38C A65G, the yeast fitness worked out at 0.53. For G44C G50C U54G C61G U64C, the yeast fitness is no more than 0.5. Under G44A C46U G58A stands 0.687. Consider U26C A57G, for which the yeast fitness was 0.984. As for U8C C24U U26A, the figure is 0.607; as for C29U C61U G63C, no more than 0.5. As for C5G A20C C27G C49U U53A, the figure is 0.568; as for A15G C31U, 0.987. Under U8C C27A A42C stands 0.532. With C11G A15U G38A C46G G56C, the yeast fitness was no more than 0.5. As for U8C C66A, the yeast fitness is 0.687.

As for C33G U35C U59A, the yeast fitness turned out to be 0.594.

On to C27A C61G A69G, for which the yeast fitness is no more than 0.5.

With A15U G18A A42U, the yeast fitness was 0.567. Turning to C4A A43U C62U, the yeast fitness was determined as 0.791.

As for U16G C30A G51C G56C C62G, the yeast fitness worked out at 0.65.

C5A G63A: the yeast fitness was found to be 0.683. Under U2A A43C C61U stands 0.572. Under U2A C11G A42U stands no more than 0.5. As for C4U U8C A37U A45U C49U A65G, the yeast fitness was no more than 0.5.

On to G6A U7G G25C U53A A69C, for which the yeast fitness was no more than 0.5. For C11U C34G C55G U59C C60U G67U, the yeast fitness was no more than 0.5.

Regarding G12A G25A G68C, the yeast fitness was found to be 0.645. For C22U C24A C27U, the yeast fitness is no more than 0.5. As to A37G G39A A45C, the yeast fitness was determined as 0.635. As for G39U U53A C55U, the figure is 0.684.

Consider A37G A57G U64C, for which the yeast fitness is no more than 0.5. Turning to A14G A40U A65C, the yeast fitness was determined as 0.533. For the variant C4G C24U A43U, the yeast fitness came out at 0.65. A20G G25C: the yeast fitness came to 0.985.

Turning to C29A A65U, the yeast fitness was 0.626. Take A21C A36C G56A: the yeast fitness came out at 0.562. As to C4A C24G C61A C66U, the yeast fitness is no more than 0.5.

On to U13A C27U A70U, for which the yeast fitness is 0.867. As to C4U U7G C11G C46G, the yeast fitness was no more than 0.5.

On to C4A U7A C31A C55A, for which the yeast fitness was determined as 0.717. Under U47A A65U stands 0.68; under U28A C29G C33U C34G A42U, 0.536. U8G U28A C34A C66A: the yeast fitness is no more than 0.5. Turning to C5G G48A C62G A69U, the yeast fitness was found to be 0.768. On to A42G C46U, for which the yeast fitness is 0.974. As to C11G A20U C24A G25C A70G, the yeast fitness is no more than 0.5.

On to C5A A69C, for which the yeast fitness was 0.919.

For C22G C27U C33A A36C A43G C55G, the yeast fitness was no more than 0.5. Turning to C24G G68A, the yeast fitness was determined as 0.653. In the case of G18C A70C, the yeast fitness is 0.687. For C27U A42U C61G, the yeast fitness was found to be 0.545.

Turning to C5A G17A C46A C55G, the yeast fitness is no more than 0.5. On to G6A A36U C49G C62U, for which the yeast fitness was no more than 0.5. As for U19A G25C C33A A37G G68A, the figure is no more than 0.5. Regarding U13A U35C C46U C55G, the yeast fitness is no more than 0.5. On to U3C C31U C49G, for which the yeast fitness was 0.755.

Consider U7A G9C A40C U47C, for which the yeast fitness was no more than 0.5. Take C30A C31U A36G: the yeast fitness came out at 0.587. Under U26C A45U G68C stands no more than 0.5; under A42C A65G C66G, no more than 0.5.

In the case of C24G C33U U47G, the yeast fitness is no more than 0.5. Turning to A15U C22U A57C, the yeast fitness is no more than 0.5. Turning to G9C C22G C62A, the yeast fitness is no more than 0.5.

With U2G A57G, the yeast fitness was found to be 0.82. Under U3G U35G A40C G48A C60U U64G A65U A69C stands no more than 0.5. As for U16C C24G U32A G56A, the figure is 0.544; as for U3C G58A G68C, 0.59. Take G39U A40C C66A A69U: the yeast fitness stood at 0.642.

Consider C4A C5U G58C U64A, for which the yeast fitness amounted to 0.572.

Consider G10A A20C C24U A57G C61U, for which the yeast fitness was no more than 0.5. As for G6C G23C C24A C61U, the yeast fitness is no more than 0.5. In the case of U8A G18C C24A U32C, the yeast fitness is 0.607. As for C5U U13A C27G A57C G67A A69U, the figure is no more than 0.5; as for A21G C27A A36U A40G G52C G67A, no more than 0.5. Consider U13C U47G, for which the yeast fitness was found to be 0.625. C5U G10C A15G G67U: the yeast fitness is no more than 0.5. Take A15U A43U A69C: the yeast fitness turned out to be 0.697. As for U13C A20C C22U C60G, the figure is no more than 0.5; as for C5G U53G A65G, no more than 0.5; as for U3G A37U U54C G58A C66U, no more than 0.5.

Take U7A C24U C33A: the yeast fitness was no more than 0.5.

As for C4G C62U, the yeast fitness was 0.869. As for C22U C24A A42U C49U C61U, the yeast fitness is no more than 0.5. For the variant A20C A36U G39C, the yeast fitness was 0.618. In the case of A15C C46U A69U, the yeast fitness turned out to be 0.814. Under C5G C29A U53C C62A G67A stands no more than 0.5; under C4U C30A, 0.917. As for A14U G17A G23C C29U C34G A45C U54G G56A, the yeast fitness is no more than 0.5. Turning to U16G U28A A42U U54A, the yeast fitness is no more than 0.5. As to G9A G10A C31G G52A, the yeast fitness amounted to 0.531.

With A20G C60A C61G, the yeast fitness is no more than 0.5. For C4U C5G U28C C61A, the yeast fitness was no more than 0.5. With G12A C24G A40C A43C C46U G56A G68C A69U, the yeast fitness was no more than 0.5. With C5U C11U U28G A40C, the yeast fitness is 1.13. Consider C30U C49G, for which the yeast fitness came to 0.718.

Take C11A C27U G44U: the yeast fitness was no more than 0.5.

As for G18U G39A, the yeast fitness amounted to 0.594. For the variant G63A, the yeast fitness stood at 0.853. Turning to G38C A42C A65C, the yeast fitness was no more than 0.5. Regarding U7A A14C A20G C66G, the yeast fitness is no more than 0.5.

With A21U U32G G48C G68C, the yeast fitness was no more than 0.5. C4U G12A A40U: the yeast fitness is 0.642. As for C4A A21G C33U G51C, the figure is no more than 0.5; as for C22U A57G, 0.775; as for U8A G12A A14C A57U G67C, no more than 0.5. On to A36C G56C A57C, for which the yeast fitness was 0.593.

With C4U C11A A42G G48C A65U, the yeast fitness was 0.555.

C24G A43C C46G U53G C61U: the yeast fitness was no more than 0.5. As for U64C G68C, the figure is 0.978. For G6A U35A G67C, the yeast fitness is no more than 0.5. For G10C C27U A40U A45U, the yeast fitness was no more than 0.5.

As to C5U G6A A40C C46A, the yeast fitness stood at 0.578. Regarding A57C G63C, the yeast fitness was determined as 0.601. Consider C4U G52A A70U, for which the yeast fitness worked out at 0.604.

Consider U8C G50A, for which the yeast fitness came out at 0.773.

Consider C4G A42G A45U U54C C55G C61A, for which the yeast fitness is no more than 0.5. With A14U G17A A45U G58C, the yeast fitness was no more than 0.5. For U7A A57U, the yeast fitness was determined as 0.572. For the variant C5U A14G A65U G67A, the yeast fitness stood at 0.689. Under C30U C34A A36G C60U A70U stands no more than 0.5; under A43G G56A, 0.86; under U7C G25A U28A G48C A70C, no more than 0.5.

For the variant C27G A43C G63C, the yeast fitness was no more than 0.5.

Turning to A20C G44A C46U A69C, the yeast fitness is 0.698.

For the origin of these results see the RNAGym collection of RNA variant scans (doi:10.1126/science.aae0568).
